Test results as given in article PMC12574688 (European journal of medicinal chemistry, 2025).
Like-named read-outs stand apart in the source and are kept apart here. One block for each compound: values may come before it.

What was measured:
BRK = BRK (Homo sapiens, UniProt Q13882); experiment: BRK biochemical inhibitory assay; conditions: for inhibition at 2 µM: read-out: % BRK Inhibition
How it was run: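 Human BRK kinase pre-incubated with test compound for 10 min, then substrate and ATP mix added. Kinase reaction run 1 h. ADP-Glo reagent added for 40 min, then kinase detection reagent for 45 min. Luminescence read. Single-point screens run at 2 μM and at 0.2 μM test compound, given as % BRK inhibition.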

MDA.MB.231 cell line = experiment: MTT cytotoxicity / cell viability assay; type: cell-based
MDA.MB.231 cells = experiment: Colony formation assay; type: cell-based; conditions: varying concentrations
BT-20 cells = experiment: Colony formation assay; type: cell-based; conditions: varying concentrations
HCC1806 cells = experiment: Colony formation assay; type: cell-based; conditions: single concentration of 10 μM
[1] = test system: AKT phosphorylation in BT-20 cells; experiment: Western blot of AKT phosphorylation; type: cell-based; conditions: vs control, preliminary western blot (Figure S3)

BRK, sequence (Q13882 whole entry): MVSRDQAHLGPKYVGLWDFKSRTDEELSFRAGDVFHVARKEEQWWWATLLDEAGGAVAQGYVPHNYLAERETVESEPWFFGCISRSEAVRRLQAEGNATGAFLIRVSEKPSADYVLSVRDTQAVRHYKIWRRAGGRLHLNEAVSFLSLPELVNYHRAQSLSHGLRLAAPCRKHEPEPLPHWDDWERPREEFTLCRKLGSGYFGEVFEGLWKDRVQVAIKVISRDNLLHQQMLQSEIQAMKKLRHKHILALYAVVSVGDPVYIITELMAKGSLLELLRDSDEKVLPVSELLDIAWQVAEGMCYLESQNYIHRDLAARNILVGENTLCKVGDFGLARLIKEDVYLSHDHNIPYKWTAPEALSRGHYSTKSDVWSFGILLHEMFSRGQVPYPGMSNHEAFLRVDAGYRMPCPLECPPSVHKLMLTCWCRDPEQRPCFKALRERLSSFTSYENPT

SMILES: Oc1cccc(Nc2ccnc3[nH]c4ccccc4c23)c1 [Compound 4f, tilfrinib]
Biochemical assay % Inhibition 0.2 μM (BRK; 0.2 μM, ADP-Glo (Table 3)): 86% | Biochemical assay % Inhibition 2 μM (BRK; 2 μM, ADP-Glo (Table 3)): 100% | IC50 (BRK; read-out: BRK IC50, enzymatic inhibition): 25 nM | IC50 (BRK; read-out: Biochemical assay IC50, ADP-Glo (Table 3)): 25.7 ± 5.05 nM | % BRK Inhibition (BRK; single point, 2 μM, ADP-Glo, pyrimido-indole derivatives (Table 1)): 100.0 ± 7.8% | Cellular assay MDA.MB.231 % Inhibition 10 μM (MDA.MB.231 cell line; MTT, 10 μM, 72h treatment): 31.40% | cytotoxicity in viability studies (MDA.MB.231 cell line; viability studies, in words): minimal cytotoxicity | colony formation (MDA.MB.231 cells): reduce the colony formation | colony formation (BT-20 cells): reduce the colony formation | colony formation (HCC1806 cells): reduce the colony formation | AKT phosphorylation [1]: increase in AKT phosphorylation

inhibition at 2 µM (BRK): 29.6 ± 22.9%
SMILES: Oc1cccc(-c2cncc(Cl)n2)c1 [Compound 26, 3-(6-chloropyrazin-2-yl)phenol]

inhibition at 2 µM (BRK): 48.9 ± 8.9%
SMILES: Oc1cccc(-c2cnc3ccccc3n2)c1 [Compound 32, 3-(quinoxalin-2-yl)phenol]

inhibition at 2 µM (BRK): 76.1 ± 7.3%
SMILES: Oc1cccc(Nc2ncnc3cc(Br)ccc23)c1 [Compound 35, 3-((7-bromoquinazolin-4-yl)amino)phenol]
